The whole screen tested about 320,000 compounds, of which about 380 (0.12%) were called active.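 How the source made its calls: active means percent inhibition above the cutoff of mean plus 3 SD of all tested compounds, set per screening campaign (cut at about 20% in these data); inactive means the rest.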 What follows is part of a selection rich in actives, with near analogues and random picks from the rest.
target: Photoreceptor-specific nuclear receptor (Homo sapiens) (UniProt Q9Y5X4); experiment: disruption of NR2E3 corepressor interaction – biochemical, TR-FRET, GST-NR2E3, biotin-RetCOR, NR2E3 agonist project, primary screen (AID 2300); conditions: 1536-well, at 4.78 µM, hits give high values;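 further: 0% = DMSO wells and 100% = biotin wells as full block of FRET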
Sequence (Q9Y5X4 whole entry, looked up): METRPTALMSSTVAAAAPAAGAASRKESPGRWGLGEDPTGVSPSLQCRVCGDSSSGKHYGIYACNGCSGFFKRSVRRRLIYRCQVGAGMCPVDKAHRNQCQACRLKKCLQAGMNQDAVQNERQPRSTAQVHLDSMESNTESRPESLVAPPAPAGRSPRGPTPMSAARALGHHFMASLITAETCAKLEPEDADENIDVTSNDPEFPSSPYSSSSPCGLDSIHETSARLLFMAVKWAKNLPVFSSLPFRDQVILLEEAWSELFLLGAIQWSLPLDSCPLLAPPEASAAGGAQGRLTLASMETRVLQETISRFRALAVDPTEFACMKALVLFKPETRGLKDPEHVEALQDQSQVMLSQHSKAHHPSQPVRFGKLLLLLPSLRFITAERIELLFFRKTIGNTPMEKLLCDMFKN
Summary of the method: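 Assay system: NR2E3–RetCOR corepressor complex. Quantity: 1.35 nM GST-NR2E3. Buffer or medium: pH 7.5 Tris-based buffer. Reagent: biotinylated RetCOR corepressor at 7 nM final. Schedule: 5 h at 4 °C. Detection: TR-FRET, emission read at 617 and 671 nm. Replicates: one well per compound, singlicate testing.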

Inhibition of corepressor binding, inactive:
O=C(CSc1nc2c(cnn2-c2ccc(F)cc2)c(=O)[nH]1)N1CCCCCC1 -0.57%
COC(=O)C1=NN(c2ccccc2)C2C(=O)N(c3ccccc3OC)C(=O)C12 (stereo not given) -1.01%
COc1cc(C(=O)Nc2ncccc2C)ccc1OCC(=O)N1CCOCC1 2.79%
Cc1ccccc1C(CC(=O)c1cccs1)C(C#N)C#N (stereo not given) 3.7%
CC(=O)Nc1sc2c(c1C(c1cccc(F)c1)N1CCN(CCO)CC1)CCCC2 (stereo not given) 2.91%
COc1cccc(N(CC(=O)NCCSc2ccccn2)S(C)(=O)=O)c1 -2.09%
CCN(CC)S(=O)(=O)c1ccc(N(C)Cc2cccc(OC)c2OC)nc1 -0.21%
COc1ccc(NC(=O)CSc2nnc(Cc3ccccc3)c(=O)n2N)cc1 -3.17%
C/C(=C\c1ccco1)CN1CCC(N2CCC(C(=O)N3CCOCC3)CC2)CC1 -0.38%
CC[C@@H](C)[C@@H](C(=O)N1CCN(C(=O)OC(C)(C)C)CC1)n1cc(CCC(=O)O)nn1 2.89%
COc1cc(C(F)(F)F)c(C(=O)N(C)c2ccc(Cl)cc2)cn1 -2.07%
CCC(CC)C(=O)Nc1c2c(nn1-c1ccc(C)cc1)CS(=O)(=O)C2 0.73%
ONC(=Nc1ccccc1)c1ccccc1Cl -0.75%
C[C@@H](NC(=O)c1nc[nH]c1C(=O)N1CCN(C(=O)OC(C)(C)C)CC1)c1ccccc1 0.22%
COc1ccc(/C=C/C(=O)NC(=S)N2CCCC(C(N)=O)C2)cc1 (stereo not given) 3.08%
CCOC(=O)c1ccc(NC(=S)N2CCCC2)cc1 0.82%
CCc1ccnc(NS(=O)(=O)c2ccc3c(c2)OCCO3)c1 -3.2%
CCCc1cc(=O)[nH]c(SCC(=O)Nc2sc3c(c2C#N)CCCC3)n1 1.75%
Cc1nc(N2CCOCC2)c2c(C)c(C(=O)Nc3ccc(C(F)(F)F)cc3)sc2n1 -0.86%
CCCCSc1nc2c(c(=O)n1CC)SC(C)C2 (stereo not given) 4.84%
N#Cc1ccc(C(=O)OCC(=O)NC(=O)NC2CCCCC2)cc1 0.11%
O=[N+]([O-])c1ccc(Oc2ccc(F)cc2Br)c2ccncc12 3.74%
Cc1ccc(C(C)C)c(OCc2nnc(SCC(=O)Nc3nccs3)n2C)c1 2.5%
Cc1ccn(C(CC(=O)c2ccc(Br)cc2)C(=O)O)n1 (stereo not given) 0.75%
CCOc1cc(C2C(C(=O)c3ccco3)=C(O)C(=O)N2Cc2ccccc2)ccc1O (stereo not given) 5.32%
O=[N+]([O-])c1ccc(NC(=S)N2CCN(c3ccccn3)CC2)cc1 4%
CC(=O)Nc1ccc(N2CCOCC2)c(C(=O)Nc2cccc(C)c2)c1 0.26%
CN(C)CCOc1cccc(Br)c1 -0.9%
COc1ccc(C(=O)OCC(=O)c2ccc(Cl)s2)c(OC)c1OC -1.77%
O=C(NCCCNC(=O)NC1CCCCC1)NC1CCCCC1 1.65%
C[C@H](NC(=O)c1nc[nH]c1C(=O)NCC(=O)OC(C)(C)C)c1ccccc1 -2.19%
NC(=S)c1ccc(C(N)=S)o1 2.26%
Cc1ccccc1NC(=O)COc1cccc2c1CCNC2=O -2.78%
O=C(CCCCO)c1ccc(O)c(Cl)c1 -2.2%
C=CCn1c(SCc2ccc(Cl)c(Cl)c2)nnc1C(CO)NC(=O)c1ccc(OC)cc1 (stereo not given) -1.93%
CC1(C)CC(O)C(CCC(O)c2ccccc2)C(C)(C)N1 (stereo not given) 0.53%
Cc1c(Cl)cccc1NC(=O)[C@@]1(CC(=O)O)CC(/C=C/c2ccccc2)=NO1 -2.16%
O=C(CCNS(=O)(=O)c1cccs1)N1CCN(c2ccc(F)cc2)CC1 0.06%
COCCNC(=O)CN1C(=O)CSc2ncccc21 4.79%
CCOc1ccc2nc(C(=O)N3CCCC(C)C3)sc2c1 (stereo not given) -1.62%
Cc1ccc(CN2CCN(c3ccccc3Cl)CC2)o1 0.07%
O=C(Nc1ccccn1)C1CCN(S(=O)(=O)c2ccc3c(c2)OCCO3)CC1 2.07%
COc1ccc(C)cc1S(=O)(=O)NCCc1ccccc1 2.48%
Cc1ccc(N2C(=O)C(CC(=O)Nc3cccc(F)c3)N(CCc3ccncc3)C2=O)cc1 (stereo not given) -1.41%
Cc1ccc(NC(=O)C2(N3CCC3=O)CCCCC2)cc1 3.49%
CC1(C)Cc2ccccc2-c2nc(CN3CCOCC3)[nH]c(=O)c21 0.32%
CCOc1cc(NC(=O)CCl)c(OCC)cc1NC(C)=O -2.07%
Cc1c(Cl)c([N+](=O)[O-])nn1CC(=O)NCCCN1CCOCC1 4.17%
O=c1ccc2c(-c3ccccc3S(=O)(=O)O)c3ccc(O)c(O)c3oc-2c1O 13.9%
O=C(NCCO)C(=O)NCC(c1ccc2c(c1)OCO2)N1CCN(c2ccc(F)cc2)CC1 (stereo not given) -1.84%
CC(=O)N1CCC(C(=O)Nc2nc(-c3ccccc3)ns2)CC1 1.17%
COc1ccc2cc(-c3[nH]ncc3CNCCn3nc(C)cc3C)ccc2c1 1.22%

Inhibition of corepressor binding, active:
CC(=O)c1sc2nc(SCC(=O)N3CCCCC3)[nH]c(=O)c2c1C 29.3%
COc1cc2[nH]c(=S)n(Cc3ccc(C)o3)c(=O)c2cc1OC 23.2%
CC1(C)Cc2ccccc2-c2[nH]c(=S)[nH]c(=O)c21 49.1%

From PubChem BioAssay AID2300 (The Scripps Research Institute Molecular Screening Center, 2010)
